Results from different studies.
Target: TGF-beta receptor type-2 (TGFBR2, Homo sapiens, UniProt P37173)

With C=CC(=O)N1CCC(C(=O)NCC(=O)N2CCN(c3nc(-c4cnc(N)nc4C(F)F)nc(N4CCOCC4)n3)CC2)CC1 the remaining binding was 88% (binding; competition with immobilised ligand; 1 µM).
O=C(N[C@H]1CCCCC/C=C\C2C[C@@]2(C(=O)O)NC(=O)[C@@H]2C[C@@H](Oc3ccncc3)CN2C1=O)OC1CCCC1 (stereo partly drawn) has a remaining binding of 85% (cell-free assay; competition with immobilised ligand; 1 µM).
For COc1ncc2cc3ccccc3nc2c1C#N, the remaining binding was 100% (cell-free assay; competition with immobilised ligand; 5 µM).
With O=C(NCCCN1CCOCC1)c1ccc(Nc2nccc(-c3cc4ccccc4s3)n2)cc1 the remaining binding was 64% (binding; competition with immobilised ligand; 1 µM).
For C[C@H]1CCN(c2nccc(-c3cnn4ncccc34)n2)C1, the remaining binding was 60% (binding; 1 µM).
Nc1ncc2c(n1)-c1c([nH]c3ccc(C#CC4CC4)cc13)CCCC2 gave a remaining binding of 100% (binding; competition with immobilised ligand; 1 µM).
For O=C(c1ccc(Nc2ncc(Cl)c(-c3ccc(Cl)s3)n2)cc1)N1CCC(N2CCCC2)CC1, the remaining binding was 100% (binding; competition with immobilised ligand; 1 µM).
O=C(O)[C@@H]1[C@@H](Cn2nnc3ccccc3c2=O)CC[C@H]1C(=O)c1ccc(OCCC2CCOCC2)cc1 gave a remaining binding of 100% (cell-free assay; competition with immobilised ligand; 1 µM).
With CN(C)c1ncc(F)c(-c2cnn3ncccc23)n1 the remaining binding was 100% (binding; 1 µM).
CNC(=O)[C@@H]1CC[C@@H](n2c(-c3ccc4cnccc4c3)nc3ccc(C(=O)NCc4cccc(C(N)=O)c4)cc32)C1 gave a remaining binding of 100% (binding; competition with immobilised ligand; 1 µM).
With CO[C@@H](C)c1c(Nc2ccc([C@@H](N(C)C(=O)C3CCS(=O)(=O)CC3)C(F)(F)F)cc2)cnc2cc(Cl)nn12 the remaining binding was 100% (cell-free assay; competition with immobilised ligand; 1 µM).
COc1ccnn2ncc(-c3ccnc(N(C)C)n3)c12 has a remaining binding of 100% (binding; 1 µM).
With COc1cccc(CNC(=O)c2nc3scc(COCc4ccc(C(=O)O)cc4)c3c(=O)[nH]2)c1 the remaining binding was 97% (cell-free assay; competition with immobilised ligand; 1 µM).
For FC(F)(F)Oc1cccc(-c2cnc3ccc(-c4ccncc4)nn23)c1, the remaining binding was 66% (cell-free assay; competition with immobilised ligand; 5 µM).
The remaining binding of COc1ccc2c(O[C@@H]3C[C@H]4C(=O)N[C@]5(C(=O)O)CC5/C=C\CCCCC[C@H](NC(=O)OC5CCCC5)C(=O)N4C3)cc(-c3csc(NC(=O)C(C)C)n3)nc2c1C (stereo partly drawn) is reported as 93% (cell-free assay; competition with immobilised ligand; 1 µM).
With F[C@@H]1CCN(c2nccc(-c3cnn4ncccc34)n2)C1 the remaining binding was 100% (binding; 1 µM).
With Cc1cnc(Nc2ccc(C(=O)N3CCC(N4CCCC4)CC3)cc2)nc1-c1cc2ccccc2s1 the remaining binding was 61% (binding; competition with immobilised ligand; 1 µM).
N[C@H]1CCN(c2nccc(-c3cnn4ncccc34)n2)C1 has a remaining binding of 86% (binding; 1 µM).
O=C(NCC1CCOCC1)c1n[nH]cc1NC(=O)c1c(F)cccc1F has a remaining binding of 100% (binding; competition with immobilised ligand; 1 µM).
For CN(C)c1nccc(-c2cnn3ncccc23)n1, the remaining binding was 73% (binding; 1 µM).
The remaining binding of CNCc1ccccc1-c1csc([C@H](C)Nc2nc(C)nc3cc(OC)c(OC)cc23)c1 is reported as 97% (cell-free assay; competition with immobilised ligand; 1 µM).
